Results as given in the RNAGym collection of RNA variant scans (doi:10.1126/science.aae0568).
Fewer inactive variants are shown than the library holds.

B1: tRNA (parent)
chain: GUUCCGUUGGCGUAAUGGUAACGCGUCUCCCUCCUAAGGAGAAGACUGCGGGUUCGAGUCCCGUACGGAACG

Variants of: B1
Assay: yeast fitness relative to wild type (ratio to wild type); higher = fitter; tRNA-Arg(CCU), competitive growth, 37 C, YPD
Summary of the method: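 Variants of the tRNA-Arg(CCU) gene, chemically synthesised with a 3% per-site mutation rate at 69 sites, were placed at the native genomic locus in Saccharomyces cerevisiae. The pooled strains were competed in YPD at 37°C for 24 hours in six parallel replicates. Gene amplicons from the start population and from each end population were read by 100-nucleotide paired-end sequencing. Darwinian fitness relative to wild type came from changes in genotype frequencies; genotypes needed ≥ 100 starting reads, and estimates < 0.5 were set to 0.5.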

Row | Variant | yeast fitness
1 | U13C G52A A69U | 0.689
2 | U13A G41A | 0.714
3 | U13A C22A A36U A65G | ≤ 0.5
4 | U13A A15G C27U C62A G63A A70C | ≤ 0.5
5 | U13A C62G A69G | 0.571
6 | U13C G23A G63A A70U | 0.527
7 | U13A C24A A45C | ≤ 0.5
8 | U13A G41A G68C | 0.504
9 | G12C U28C U35A G38A C46G C62U | ≤ 0.5
10 | U13C A36U C62U G63C A70C | ≤ 0.5
11 | U13A C27G | 0.621
12 | U13A A14U C24G U28G C31U C66U | ≤ 0.5
13 | U13A A57U U64G A65G | ≤ 0.5
14 | U13C A37C U53C | 0.599
15 | U13C A14U C31G G50A A65C | 0.531
16 | U13C A15G | 0.903
17 | U13A C27U A69U | 0.864
18 | U13C C27G | 0.544
19 | U13A A37U U53G | 0.536
20 | U13A C24U G51C | 0.542
21 | U13C A43C | 1.28

Row | Variant | yeast fitness
22 | U13C A43U | 1.04
23 | U13C A14G A45G | ≤ 0.5
24 | U13A A40G | 0.733
25 | U13A A40C | 0.789
26 | U13A G63A | 0.853
27 | U13A A15C C46U | 0.612
28 | G12C U28A C66U G68A | ≤ 0.5
29 | U13C G44A C49U | 0.799
30 | U13A C31U C49U C66A G67A | ≤ 0.5
31 | U13A C29G C46G | 0.583
32 | U13A A42C C66U | 0.76
33 | G12C U32G C49G C55A | ≤ 0.5
34 | U13C C34U G48C C61U G67A | ≤ 0.5
35 | U13C C27U G52A U53A C66U | ≤ 0.5
36 | U13C A14G | 0.704
37 | U13A G56A | 0.927
38 | U13C G25C C31G | 0.877
39 | U13C A36C A43C C60A | 0.566
40 | G12C U54A | 0.701
41 | G12C U54C | 0.702
42 | U13A C31G | 1.05

Row | Variant | yeast fitness
43 | U13C G48C A65G | 0.655
44 | U13C G41C | 0.761
45 | U13C A36C U47C G67U | ≤ 0.5
46 | U13A G18C A36G G41C G67A | ≤ 0.5
47 | U13A G23C A37C G38A | 0.554
48 | U13C C24G C30A U47C | ≤ 0.5
49 | U13A G58A | 1.06
50 | U13C A20G C31U | 0.777
51 | U13A C27G C34G G48C | ≤ 0.5
52 | U13C G23C A36C G39A A43G | ≤ 0.5
53 | U13A G23C C27G C61A C62U | ≤ 0.5
54 | U13A U26G C27A G39C A42G G51C | ≤ 0.5
55 | U13A A45U | 1
56 | U13A U16A U54A A65G | ≤ 0.5
57 | U13A A20C | 0.715
58 | U13A A20G | 0.888
59 | U13A A15G U47A U64G | ≤ 0.5
60 | G12C U47C | 0.958
61 | U13C C62G | 0.804
62 | U13C A20U G39C A43C C49A U53A | ≤ 0.5
63 | U13A C24G G25A C31U | ≤ 0.5

Row | Variant | yeast fitness
64 | U13A C30U A45C | 0.611
65 | G12U G38A G52A G56C | ≤ 0.5
66 | U13C A20G C46U U47A | ≤ 0.5
67 | U13C C46U | 0.886
68 | U13A C55U A69C | 0.599
69 | U13C G52C U53A C55G A69U | ≤ 0.5
70 | U13C A43U C66U | 0.705
71 | U13C C29A C33A U35C G51A | ≤ 0.5
72 | U13C A45C | 0.853
73 | U13C A45U | 0.929
74 | U13A C22G G25C C27U C30G | ≤ 0.5
75 | U13C C31U A70C | 0.756
76 | U13C A40U C62A | 0.557
77 | U13A A45G A65C | 0.656
78 | U13A G23C C27G U53C | ≤ 0.5
79 | U13A G18A | 0.705
80 | U13C C27U A69U A70C | ≤ 0.5
81 | U13A A40C U53A | 0.53
82 | U13A U28A C31U G39A A57G | ≤ 0.5
83 | U13A G48C C55G | 0.554
84 | U13A C22U C66U | 0.534
